The values that follow come from ChEMBL document CHEMBL5346864, “Identification of L. infantum trypanothione synthetase inhibitors with leishmanicidal activity from a (non-biased) in-house chemical library” (Eur J Med Chem, 2022).

A short description of series [1]: Inhibition of N-terminal His6-tagged recombinant Leishmania infantum promastigotes (MCAN/ES/89/IPZ229/1/89) TryS expressed in Escherichia coli BL21(DE3) Rossetta using saturating concentrations of ATP, GSH and GspdSH as substrate measured after 30 mins by BIOMOL Green reagent based assay. The method, boiled down: (§1)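 Recombinant His-LiTryS at 25 nM final, 100 mM HEPES pH 8, 0.5 mM EDTA, 10 mM MgCl2, 100 µM DTT, 2% DMSO, 37 °C, 30 min. Saturating substrates: 150 µM ATP, 100 µM GSH, 2 mM Spd or 500 µM GspdSH. […] Phosphate via BIOMOL Green, A650; 6-point curves, triplicate, three experiments.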

The nature of series [2]: Inhibition of N-terminal His6-tagged recombinant Leishmania infantum promastigotes (MCAN/ES/89/IPZ229/1/89) TryS expressed in Escherichia coli BL21(DE3) Rossetta using saturating concentrations of GSH and Spd and Km concentration of ATP as substrate measured after 30 mins by BIOMOL Green reagent based assay.
Series [3] is described as follows: Inhibition of N-terminal His6-tagged recombinant Leishmania infantum promastigotes (MCAN/ES/89/IPZ229/1/89) TryS expressed in Escherichia coli BL21(DE3) Rossetta using saturating concentrations of ATP, GSH and Spd as substrate measured after 30 mins by BIOMOL Green reagent based assay. The method, boiled down:
as §1

Series [4] is described as follows: Inhibition of N-terminal His6-tagged recombinant Leishmania infantum promastigotes (MCAN/ES/89/IPZ229/1/89) TryS expressed in Escherichia coli BL21(DE3) Rossetta using saturating concentrations of ATP and Spd and Km concentration of GSH as substrate measured after 30 mins by BIOMOL Green reagent based assay.
Series [5] can be described thus: Inhibition of N-terminal His6-tagged recombinant Leishmania infantum promastigotes (MCAN/ES/89/IPZ229/1/89) TryS expressed in Escherichia coli BL21(DE3) Rossetta using saturating concentrations of ATP and GSH and Km concentration of Spd as substrate measured after 30 mins by BIOMOL Green reagent based assay.
Series [6] concerns Leishmania infantum. The experiment in a line: Leishmanicidal activity against Leishmania infantum axenic amastigotes (MCAN/ES/89/IPZ229/1/89) assessed as inhibition of parasite proliferation measured after 24 hrs by resazurin dye based fluorescence analysis. It counts as functional, organism-based. The settings on record: MCAN/ES/89/IPZ229/1/89, 24 h. The method, boiled down: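 L. infantum MCAN/ES/89/IPZ229/1/89 axenic amastigotes (M199-based medium, pH 5.4, 37 °C) from log cultures seeded at 10^6/mL and treated 24 h at 37 °C. Resazurin added for a further 24 h; fluorescence read at ex 560/em 590 nm, normalized to vehicle, EC50 from two-parameter fit; triplicate in three independent experiments.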

A short description of series [7]: Inhibition of N-terminal His6-tagged recombinant Leishmania infantum promastigotes (MCAN/ES/89/IPZ229/1/89) TryS expressed in Escherichia coli BL21(DE3) Rossetta using saturating concentrations of ATP and GSH and Km concentration of GspdSH as substrate measured after 30 mins by BIOMOL Green reagent based assay.
In series [8] the test system is Leishmania infantum. The experiment in a line: Induction of plasma membrane depolarization in Leishmania infantum axenic amastigotes at 1 uM incubated for 2 hrs by DiBAC4(3)-derived flow cytometry. A general note: In flow cytometry, cells or beads pass a laser one at a time.
Series [9] deals with Leishmania infantum. As to the kind of experiment: Induction of mitochondrial inner membrane depolarization in Leishmania infantum axenic amastigotes at 5 uM incubated for 2 hrs by TMRM-derived flow cytometry.
Series [10] in a line: Selectivity index, ratio of CC50 for cytotoxicity against human HepG2 cells to EC50 for Anti-Leishmanial activity against GFP-expressing Leishmania infantum axenic amastigotes infected in human THP-1 cells. It counts as toxicity, cell-based. The settings on record: read-out: Ratio CC50/EC50.
Series [11] deals with Leishmania infantum. As to the kind of experiment: Anti-leishmanial activity against GFP-expressing Leishmania infantum axenic amastigotes infected in human THP-1 cells assessed as reduction in live intracellular GFP+ amastigotes measured after 72 hrs by fluorescence based analysis. It counts as functional, organism-based. As to conditions: THP-1, 72 h. The method, boiled down: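 THP-1 monocytes differentiated 24 h with 100 ng/mL PMA, infected 24 h with GFP-expressing L. infantum axenic amastigotes (5 × 10^6/mL), non-internalized parasites removed by washes and a 24 h horse-serum challenge. Treatment for 72 h at 37 °C in RPMI with 10% horse serum. SDS lysis; live (propidium iodide-negative) GFP+ amastigotes counted by flow cytometry, normalized to vehicle, EC50 by two-parameter fit; three independent experiments.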

Series [12] deals with Leishmania infantum. As to the kind of experiment: Increase in the intracellular superoxide radical concentration in Leishmania infantum axenic amastigotes at 1 uM incubated for 2 hrs by DHE-derived flow cytometry. It counts as functional, cell-based.
Series [13] is described as follows: Cytotoxicity against human HepG2 cells assessed as reduction in cell proliferation measured after 72 hrs by crystal violet staining based analysis. It counts as toxicity.
The nature of series [14]: Competitive inhibition of N-terminal His6-tagged recombinant Leishmania infantum promastigotes (MCAN/ES/89/IPZ229/1/89) TryS expressed in Escherichia coli BL21(DE3) Rossetta with fixed concentration of ATP and GSH and varying concentrations of GspdSH as substrate measured after 30 mins by Lineweaver-Burk double-reciprocal plot analysis. The gist of the method:
(§2)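 Recombinant His-tagged LiTryS (62.5 nM added to start) in 100 mM HEPES pH 8, 50 µL, 37 °C, 30 min; phosphate read with BIOMOL Green at 650 nm. Four inhibitor concentrations crossed with four varied substrate levels, no enzyme preincubation. […] Lineweaver-Burk analysis, three experiments.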

A short description of series [15]: Competitive inhibition of N-terminal His6-tagged recombinant Leishmania infantum promastigotes (MCAN/ES/89/IPZ229/1/89) TryS expressed in Escherichia coli BL21(DE3) Rossetta with fixed concentration of Spd and GSH and varying concentrations of ATP as substrate measured after 30 mins by Lineweaver-Burk double-reciprocal plot analysis. The method, boiled down:
as §2

The nature of series [16]: Mixed inhibition of N-terminal His6-tagged recombinant Leishmania infantum promastigotes (MCAN/ES/89/IPZ229/1/89) TryS expressed in Escherichia coli BL21(DE3) Rossetta with fixed concentration of ATP and GSH and varying concentrations of GspdSH as substrate measured after 30 mins by Lineweaver-Burk double-reciprocal plot analysis. The gist of the method: as §2
Series [17] in a line: Inhibition of N-terminal His6-tagged recombinant Leishmania infantum promastigotes (MCAN/ES/89/IPZ229/1/89) TryS expressed in Escherichia coli BL21(DE3) Rossetta by BIOMOL Green reagent based assay. The method, boiled down:
as §1

The source made the active and inactive calls. The calls are words filed in the database; no cut-off is given here. Bounds are passed on as bounds.

As usually defined, the IC50 is the point on the concentration scale where inhibition reaches its midpoint. A word on the EC50: it is the concentration needed to bring the measured effect to its halfway point. Regarding `CCCCCCCCCCCCCCCOc1cc(C[N+](C)(C)C2CCCC2)ccc1OCCCCCCCCCCCCCC`, the concentration for half-maximal inhibition (IC50) in [1] stood at 7.5 µM; in [2], 8.9 µM; in [3] it was 9.8 µM; in series [4] it was 8.7 µM; in series [5] it was 8.4 µM; in series [7], 6 µM. In addition, in the series on Leishmania infantum [6], the EC50 was above 75 µM.

On to `O=C(O[C@@H]1OC[C@@H](OC(=O)c2ccc(O)c(O)c2O)[C@@H](OC(=O)c2ccc(O)c(O)c2O)[C@H]1OC(=O)c1ccc(O)c(O)c1O)c1ccc(O)c(O)c1O`, for which the 50% inhibitory concentration (IC50) came out at 5.9 µM in series [1]; 7.1 µM in [2]; 5.4 µM in [3]; 6.7 µM in [4]; 4.7 µM in series [5]; 5.1 µM in series [7]. For the same compound, the half-maximal effective concentration (EC50) in the series with Leishmania infantum [6] amounted to 47.6 µM.

By CC50 is commonly meant the concentration giving 50% cytotoxicity. In the case of `CCCCCCCCCCCCCCOc1ccc(C[N+](C)(C)C2CCCC2)cc1OC`, the 50% inhibitory concentration (IC50) in series [1] came to 7.1 µM; in series [2], 7.3 µM; in series [3], 7.9 µM; in series [4], 7.8 µM; in [5], 5.5 µM; in series [7], 3.8 µM. Moreover, the result in the series on Leishmania infantum [8], in the series with Leishmania infantum [9] and with Leishmania infantum [12] was Active. In series [10], the selectivity ratio was determined as 35.5. Besides, the half-maximal effective concentration (EC50) in the series with Leishmania infantum [11] was 0.6 µM; with Leishmania infantum [6], 0.4 µM. Besides, the cytotoxic concentration (CC50) at 72 h in [13] was 21.3 µM.

One may read the Ki as the equilibrium dissociation constant of an inhibitor or competing ligand from its target. Take `NCCCCc1cn(-c2ccc(-c3nc(-c4ccc(Oc5ccccc5)cc4)c(-c4ccccc4)s3)c(OCCN3CCNC3=O)c2)nn1`: the concentration for half-maximal inhibition (IC50) in series [1] is 16.2 µM; in series [2], 8.7 µM; in series [3], 14.8 µM; in [4] it was 14.2 µM; in series [5], 10.9 µM; in [7], 10.7 µM. In addition, in [10], the selectivity ratio came to 1.2. In addition, the results for the EC50 in the series with Leishmania infantum [11] and with Leishmania infantum [6] were 13.5 µM and 21.5 µM, respectively. For the same compound, the Ki in series [14] was 3.9 µM; in [15], 5.4 µM. Further, the CC50 at 72 h in [13] is 15.9 µM.

Turning to `O=C(OC[C@H]1O[C@H](O[C@H]2O[C@H](COC(=O)c3cc(O)c(O)c(O)c3)[C@@H](OC(=O)c3cc(O)c(O)c(O)c3)[C@H](OC(=O)c3cc(O)c(O)c(O)c3)[C@H]2OC(=O)c2cc(O)c(O)c(O)c2)[C@H](OC(=O)c2cc(O)c(O)c(O)c2)[C@@H](OC(=O)c2cc(O)c(O)c(O)c2)[C@@H]1OC(=O)c1cc(O)c(O)c(O)c1)c1cc(O)c(O)c(O)c1`, the IC50 stood at 2.2 µM in series [1]; 5.4 µM in series [2]; 4.4 µM in series [3]; 5.4 µM in series [4]; 5.6 µM in series [5]; 2 µM in [7]. Also, the EC50 in the series on Leishmania infantum [6] was 43.7 µM. Also, in series [16], the inhibitory constant (Ki) is 0.8 µM.

For `CCCCCCCCCCCCCCCCOP(=O)([O-])OCC[N+](C)(C)C` [MILTEFOSINE], the result in the series with Leishmania infantum [8], in the series on Leishmania infantum [9] and in the series on Leishmania infantum [12] was Active. Also, the selectivity ratio in series [10] was above 107. Moreover, the 50% inhibitory concentration (IC50) in [17] turned out to be 45.6 µM. For the same compound, the half-maximal effective concentration (EC50) in the series with Leishmania infantum [11] was 0.7 µM; with Leishmania infantum [6], 0.5 µM. Besides, in series [13], the CC50 at 72 h is above 75 µM.

`CCCCCCCCCCCC(=O)NC(COC(=O)c1ccc(OCCN)c(OCCN)c1)COC(=O)c1cc(OCCN)c(OCCN)c(OCCN)c1` (stereo unspecified): the IC50 was 7.2 µM in [1]; 13.4 µM in [2]; 14.8 µM in [3]; 14.6 µM in series [4]; 9.9 µM in series [5]; 4.9 µM in [7]. Moreover, the selectivity ratio in series [10] is above 4.2. Further, the EC50 with Leishmania infantum [11] amounted to 17.9 µM; with Leishmania infantum [6], 7.3 µM. In addition, the Ki in series [14] worked out at 2.6 µM. The cytotoxic concentration (CC50) at 72 h in series [13] was above 75 µM.
